Blank lines part the entries; values can stand above or below the compound they belong to.
What was measured:
Hepatocyte [1] = assay: Drug metabolism in human hepatocytes assessed as metabolic reaction rate at 1 uM measured per 10^6 cells up to 3 hrs by LC-MS/MS analysis; assay type: ADME, cell-based
How it was run: (§1)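 Human liver S9 fraction, liver microsomes or hepatocytes were incubated with substrate or its deuterated analogue at 1 and 10 µM, with or without an NADPH-generating system. Substrate depletion over time was followed. Reaction rate was given as nmol/min/mg for S9 and microsomes, and nmol/min per 10^6 cells for hepatocytes.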

Liver [2] = assay: Drug metabolism in human liver S9 fraction assessed as metabolic reaction rate at 10 uM measured up to 3 hrs by LC-MS/MS analysis; assay type: ADME, subcellular; settings: s9, 3 h; how it was run: as §1
Hepatocyte [3] = assay: Drug metabolism in human hepatocytes assessed as metabolic reaction rate at 10 uM measured per 10^6 cells up to 3 hrs by LC-MS/MS analysis; assay type: ADME, cell-based; how it was run: as §1
Liver [4] = assay: Drug metabolism in human liver S9 fraction assessed as metabolic reaction rate at 1 uM measured up to 3 hrs by LC-MS/MS analysis; assay type: ADME, subcellular; settings: s9, 3 h; how it was run: as §1
Liver microsome [5] = assay: Drug metabolism in human liver microsomes assessed as metabolic reaction rate at 1 uM measured up to 3 hrs by LC-MS/MS analysis; assay type: ADME; how it was run: as §1
Liver microsome [6] = assay: Drug metabolism in human liver microsomes assessed as metabolic reaction rate at 10 uM measured up to 3 hrs by LC-MS/MS analysis; assay type: ADME; how it was run: as §1
[7] = AUClast in Sprague-Dawley rat at 20 mg/kg, po by LC-MS/MS analysis; assay type: ADME, organism-based; design: dose 20 mg/kg, route oral, time 0 - last; settings: in vivo
How it was run: (§2)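 Male Sprague–Dawley rats (5 per compound) received 20 mg/kg orally of parent or d14 analogue. Plasma was sampled at several times up to 48 h and assayed by LC–MS/MS. Tmax is reported with a range; Cmax, AUClast, AUC and t1/2 were derived from plasma concentration–time data.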

Liver microsome [8] = assay: Drug metabolism in human liver microsomes assessed as 1-(3-fluoropyridin-4-ylamino)-1H-indole-3-carboxylic acid-d4 formation at 5 uM up to 30 mins by LC-MS/MS analysis
Hepatocyte [9] = assay: Clearance in human hepatocytes at 10 uM measured per 10^6 cells up to 24 hrs by LC-MS/MS analysis; assay type: ADME, cell-based
How it was run: (§3)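 Plated human hepatocytes (two preparations) were incubated with parent or d14 analogue at 2 or 10 µM. Aliquots taken at several times up to 24 h were assayed by LC–MS/MS for parent, N-depropylated metabolite and carboxylic acid metabolite. Clearance was expressed as mL/h per 10^6 cells.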

[10] = Half-life in Sprague-Dawley rat at 20 mg/kg, po by LC-MS/MS analysis; assay type: ADME, organism-based; settings: in vivo; how it was run: as §2
Hepatocyte [11] = assay: Drug metabolism in human hepatocytes assessed as 1-(3-fluoropyridin-4-ylamino)-1H-indole-3-carboxylic acid-d4 formation at 2 to 10 uM up to 24 hrs by LC-MS/MS analysis; assay type: ADME, cell-based; how it was run: as §3
[12] = Tmax in Sprague-Dawley rat at 20 mg/kg, po by LC-MS/MS analysis; assay type: ADME, organism-based; settings: in vivo; how it was run: as §2
Rattus norvegicus [13] = assay: In vivo drug metabolism in Sprague-Dawley rat assessed as 1-(3-fluoropyridin-4-ylamino)-1H-indole-3-carboxylic acid formation at 20 mg/kg, po up to 48 hrs by LC-MS/MS analysis; assay type: ADME, organism-based
How it was run: (§4)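 Male Sprague–Dawley rats, 5 per compound, were dosed orally at 20 mg/kg with parent or d14 analogue. Plasma collected at several times up to 48 h was analysed by LC–MS/MS for parent, N-depropylated metabolite and carboxylic acid metabolite, giving concentration–time profiles.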

Hepatocyte [14] = assay: Drug metabolism in human hepatocytes assessed as 1-(3-fluoropyridin-4-ylamino)-1H-indole-3-carboxylic acid formation at 2 to 10 uM up to 24 hrs by LC-MS/MS analysis; assay type: ADME, cell-based; how it was run: as §3
[15] = AUC in Sprague-Dawley rat at 20 mg/kg, po by LC-MS/MS analysis; assay type: ADME, organism-based; settings: in vivo; how it was run: as §2
Liver microsome [16] = assay: Clearance in human liver microsomes assessed as initial mean metabolism rate at 5 uM at protein concentration of 0.25 mg/ml measured per mg protein up to 30 mins by LC-MS/MS analysis; assay type: ADME; settings: 0.5 h
How it was run: (§5)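 Human liver microsomes at 0.25, 0.5 or 1 mg protein/mL were incubated with 5 µM substrate (parent or d14 analogue). Aliquots taken at several times up to 30 min were assayed by LC–MS/MS for parent and N-depropylated metabolite. Initial mean metabolism rate was given as nmol/min/mg protein.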

Liver microsome [17] = assay: Clearance in human liver microsomes assessed as initial mean metabolism rate at 5 uM at protein concentration of 1 mg/ml measured per mg protein up to 30 mins by LC-MS/MS analysis; assay type: ADME; settings: 0.5 h; how it was run: as §5
Rattus norvegicus [18] = assay: In vivo drug metabolism in Sprague-Dawley rat assessed as 1-(3-fluoropyridin-4-ylamino)-1H-indole-3-carboxylic acid-d4 formation at 20 mg/kg, po up to 48 hrs by LC-MS/MS analysis; assay type: ADME, organism-based; how it was run: as §4
Hepatocyte [19] = assay: Clearance in human hepatocytes at 2 uM measured per 10^6 cells up to 24 hrs by LC-MS/MS analysis; assay type: ADME, cell-based; how it was run: as §3
Liver microsome [20] = assay: Clearance in human liver microsomes assessed as initial mean metabolism rate at 5 uM at protein concentration of 0.5 mg/ml measured per mg protein up to 30 mins by LC-MS/MS analysis; assay type: ADME; settings: 0.5 h; how it was run: as §5
[21] = Cmax in Sprague-Dawley rat at 20 mg/kg, po by LC-MS/MS analysis; assay type: ADME, organism-based; design: dose 20 mg/kg, route oral; settings: in vivo; how it was run: as §2
Hepatocyte [22] = assay: Drug formation in human hepatocytes treated with Nerispirdine at 2 to 10 uM up to 24 hrs by LC-MS/MS analysis; assay type: ADME, cell-based; how it was run: as §3
Liver microsome [23] = assay: Drug formation in human liver microsomes treated with Nerispirdine at 5 uM up to 30 mins by LC-MS/MS analysis
Rattus norvegicus [24] = assay: In vivo drug formation in Sprague-Dawley rat treated with Nerispirdine at 20 mg/kg, po up to 48 hrs by LC-MS/MS analysis; assay type: ADME, organism-based; how it was run: as §4
Liver microsome [25] = assay: Drug formation in human liver microsomes treated with (3-Fluoro-pyridin-4-yl)-(3-methyl-indol-1-yl)-propylamine-d14 formation at 5 uM up to 30 mins by LC-MS/MS analysis
Rattus norvegicus [26] = assay: In vivo drug formation in Sprague-Dawley rat treated with (3-Fluoro-pyridin-4-yl)-(3-methyl-indol-1-yl)-propylamine-d14 at 20 mg/kg, po up to 48 hrs by LC-MS/MS analysis; assay type: ADME, organism-based; how it was run: as §4
Hepatocyte [27] = assay: Drug formation in human hepatocytes treated with (3-Fluoro-pyridin-4-yl)-(3-methyl-indol-1-yl)-propylamine-d14 at 2 to 10 uM up to 24 hrs by LC-MS/MS analysis; assay type: ADME, cell-based; how it was run: as §3
Hepatocyte [28] = assay: Drug metabolism in human hepatocytes assessed as N-(3-fluoropyridin-4-yl)-3-methyl-1H-indol-1-amine formation at 2 to 10 uM up to 24 hrs by LC-MS/MS analysis; assay type: ADME, cell-based; how it was run: as §3
Rattus norvegicus [29] = assay: In vivo drug metabolism in Sprague-Dawley rat assessed as N-(3-fluoropyridin-4-yl)-3-methyl-1H-indol-1-amine formation at 20 mg/kg, po up to 48 hrs by LC-MS/MS analysis; assay type: ADME, organism-based; how it was run: as §4
Rattus norvegicus [30] = assay: In vivo drug metabolism in Sprague-Dawley rat assessed as (3-Fluoro-pyridin-4-yl)-(3-methyl-indol-1-yl)-amine-d7 formation at 20 mg/kg, po up to 48 hrs by LC-MS/MS analysis; assay type: ADME, organism-based; how it was run: as §4
Liver microsome [31] = assay: Drug metabolism in human liver microsomes assessed as N-(3-fluoropyridin-4-yl)-3-methyl-1H-indol-1-amine formation at 5 uM up to 30 mins by LC-MS/MS analysis

Drug metabolism (Hepatocyte [1]): 0.0143 nmol/min/10^6 cells
Drug metabolism (Liver [2]): 0.0238 nmol/min/mg
Drug metabolism (Hepatocyte [3]): 0.016 nmol/min/10^6 cells
Drug metabolism (Liver [4]): 0.0219 nmol/min/mg
Drug metabolism (Liver microsome [5]): 0.0201 nmol/min/mg
Drug metabolism (Liver microsome [6]): 0.0215 nmol/min/mg
SMILES: NCc1cccc(C2CCN(C(=O)c3ccc(C#Cc4ccccc4F)o3)CC2)c1

AUC(0-t) [7]: 3670 ng·h/mL
Drug metabolism (Liver microsome [8]): metabolite_notdetected
CLint (Hepatocyte [9]): 0.196 mL/h/10^6 cells
half-life [10]: 11.1 h
Drug metabolism (Hepatocyte [11]): metabolite_detected
Tmax [12]: 0.5 h
Drug metabolism (Rattus norvegicus [13]): metabolite_detected
Drug metabolism (Hepatocyte [14]): metabolite_detected
AUC [15]: 3800 ng·h/mL
metabolism rate (Liver microsome [16]): 0.42 nmol/min/mg
metabolic rate (Liver microsome [17]): 0.217 nmol/min/mg
Drug metabolism (Rattus norvegicus [18]): metabolite_detected
CLint (Hepatocyte [19]): 0.572 mL/h/10^6 cells
metabolic rate (Liver microsome [20]): 0.638 nmol/min/mg
Cmax [21]: 971 ng/mL
SMILES: [2H]c1cc2c(C([2H])([2H])[2H])c([2H])n(N(c3ccncc3F)C([2H])([2H])C([2H])([2H])C([2H])([2H])[2H])c2c([2H])c1[2H]

Drug metabolism (Hepatocyte [1]): 0.0143 nmol/min/10^6 cells
Drug metabolism (Liver [2]): 0.0043 nmol/min/mg
Drug metabolism (Hepatocyte [3]): 0.0081 nmol/min/10^6 cells
Drug metabolism (Liver [4]): 0.0081 nmol/min/mg
Drug metabolism (Liver microsome [5]): 0.0048 nmol/min/mg
Drug metabolism (Liver microsome [6]): 0.0045 nmol/min/mg
SMILES: [2H]C([2H])(N)c1cccc(C2CCN(C(=O)c3ccc(C#Cc4ccccc4F)o3)CC2)c1

Drug metabolism (Hepatocyte [22]): metabolite_detected
Drug metabolism (Liver microsome [23]): metabolite_detected
Drug metabolism (Rattus norvegicus [24]): metabolite_detected
SMILES: Cc1cn(Nc2ccncc2F)c2ccccc12

Drug metabolism (Liver microsome [25]): metabolite_detected
Drug metabolism (Rattus norvegicus [26]): metabolite_detected
Drug metabolism (Hepatocyte [27]): metabolite_detected
SMILES: [2H]c1cc2c(C([2H])([2H])[2H])c([2H])n(Nc3ccncc3F)c2c([2H])c1[2H]

Drug metabolism (Hepatocyte [22]): metabolite_detected
Drug metabolism (Rattus norvegicus [24]): metabolite_detected
SMILES: O=C(O)c1cn(Nc2ccncc2F)c2ccccc12

Drug metabolism (Rattus norvegicus [26]): metabolite_detected
Drug metabolism (Hepatocyte [27]): metabolite_detected
SMILES: [2H]c1cc2c(C(=O)O)c([2H])n(Nc3ccncc3F)c2c([2H])c1[2H]

AUC(0-t) [7]: 4070 ng·h/mL
Drug metabolism (Hepatocyte [28]): metabolite_detected
Drug metabolism (Rattus norvegicus [29]): metabolite_detected
CLint (Hepatocyte [9]): 0.2 mL/h/10^6 cells
half-life [10]: 10.2 h
Tmax [12]: 1 h
AUC [15]: 4180 ng·h/mL
metabolism rate (Liver microsome [16]): 1.15 nmol/min/mg
metabolic rate (Liver microsome [17]): 0.253 nmol/min/mg
Drug metabolism (Rattus norvegicus [30]): metabolite_detected
CLint (Hepatocyte [19]): 0.415 mL/h/10^6 cells
metabolic rate (Liver microsome [20]): 0.346 nmol/min/mg
Cmax [21]: 822 ng/mL
Drug metabolism (Liver microsome [31]): metabolite_detected
SMILES: CCCN(c1ccncc1F)n1cc(C)c2ccccc21 [NERISPIRDINE]

From ChEMBL document CHEMBL3585278, “Effect of deuteration on metabolism and clearance of Nerispirdine (HP184) and AVE5638” (Bioorg Med Chem, 2015)
